# Rev-erbA mod: modulators of human Rev-erb alpha DNA binding. activity, % at 10 µM. AID 1259318. Rev-erbα–FITC-DNA binding, fluorescence polarization, 90 min. P20393. 370,000 tested, 0.79% active;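 active means activity above about 14%, limit read from the data; passing the limit was not always enough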;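 further: 0% = DMSO wells with 35 nM protein and 100% = DMSO wells with 750 nM protein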
# TPT1 inhibitor: blocks Candida albicans tRNA 2'-phosphotransferase; inhibition, % at 5 µM; AID 1962; recombinant caTPT1, FP RNA substrate dephosphorylation; 300,000 tested, 0.81% active;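 active means inhibition above the mean of all tested compounds plus 3 SD, set per screening campaign, cut at about 24% in these data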;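 further: plate controls were DMSO alone for no effect and ferristatin control at 100 nM for full effect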
# CSN deneddyl inh: blocks human CSN-mediated cullin deneddylation; Purified CSN, SCF-Nedd8-OG deneddylation, fluorescence polarization; AID 651999; inhibition, % at 12.5 µM; 360,000 tested, 0.38% active;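 active means pattern-corrected inhibition above about 35%, with an unprinted fluorescence ratio check between 0.5 and 1.5, limit read from the data, passing the limit was not always enough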;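 further: 0% = enzyme with substrate and 100% = substrate without enzyme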
#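 Test system: Human Csn5 produced in HEK293T cells | Compound: 12.5 µM single point | Times: 90 min, room temperature | Signal: Fluorescence polarization readout | Read-out basis: % inhibition of substrate cleavage by Csn5 | Controls: no-enzyme wells high, enzyme-with-substrate wells low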
# HNF4A DNA FP: change in binding of human HNF4 alpha to DNA. P41235. HNF4a-FITC DNA binding, fluorescence polarization, 1 h. activity change, % at 10 µM. 360,000 tested, 0.3% active. AID 1224865; in the data active means activity change above about 30%, passing the limit was not always enough
# Target sequence (P41235 whole entry, looked up): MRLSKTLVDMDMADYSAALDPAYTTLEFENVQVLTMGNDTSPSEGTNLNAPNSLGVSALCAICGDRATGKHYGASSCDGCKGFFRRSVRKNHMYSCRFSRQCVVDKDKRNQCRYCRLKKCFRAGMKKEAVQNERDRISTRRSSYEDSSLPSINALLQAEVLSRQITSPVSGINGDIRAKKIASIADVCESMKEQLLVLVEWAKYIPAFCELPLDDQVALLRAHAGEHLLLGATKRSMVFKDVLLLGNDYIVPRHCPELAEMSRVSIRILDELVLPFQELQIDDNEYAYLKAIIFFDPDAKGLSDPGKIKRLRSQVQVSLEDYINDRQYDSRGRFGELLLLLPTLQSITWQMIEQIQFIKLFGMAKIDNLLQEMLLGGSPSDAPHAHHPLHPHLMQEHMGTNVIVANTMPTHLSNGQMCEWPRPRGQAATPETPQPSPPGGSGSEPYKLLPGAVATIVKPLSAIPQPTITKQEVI
# TPT1 inh confirm: TPT1 (C. albicans) inhibition, confirmation; shares compounds with TPT1 inhibitor; AID 2149; 2,400 tested, 74% active; inhibition, % at 5 µM; recombinant caTPT1, fluorescence polarization, RNase T1 coupled;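 active means inhibition above the primary screen limit, the mean inhibition of all tested compounds plus 3 SD, cut at about 25% in these data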
# RNase T1 counter: counter-screen for TPT1 inhibitors: inhibitors of Aspergillus oryzae RNase T1; shares compounds with TPT1 inhibitor; RNase T1 cleavage, fluorescence polarization, 1536-well; inhibition, % at 5 µM; 2,400 tested, 83% active; AID 2153;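 active means inhibition above the solvent-only control well mean plus 3 SD, limit set per screening run, cut at about 23% in these data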;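 further: plate controls were DMSO wells with enzyme for no effect and wells without RNase T1 for full effect; inhibitors block cleavage so intact labeled substrate keeps polarization high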
# Target sequence (P00651 whole entry, looked up): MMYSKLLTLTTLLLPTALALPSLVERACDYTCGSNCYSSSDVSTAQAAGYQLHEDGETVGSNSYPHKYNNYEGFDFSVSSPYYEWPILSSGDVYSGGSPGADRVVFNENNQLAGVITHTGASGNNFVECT
# Numbers without * were called inactive; x = no result shown. Shown are actives, neighbours in structure and some others; about 1.7% of the full set was active somewhere.
SMILES,Rev-erbA mod,TPT1 inhibitor,CSN deneddyl inh,HNF4A DNA FP,TPT1 inh confirm,RNase T1 counter
O=C1NC(=S)SC1=C1CCCC1,-2,28*,17,2,17,25*
Cc1cc2c(c(=O)o1)C1(C(=O)N(CC(=O)O)c3ccccc31)C(C#N)=C(N)O2 (centres undefined),11,37*,9,3,42*,49*
COC(=O)c1cc2c(c3c4cc(OC)ccc4n(S(=O)(=O)c4cccc(C)c4)c13)C(=O)N(C)C2,-1,x,x,x,x,x
O=C(CSc1nc2ccccc2c(=O)[nH]1)c1cccs1,2,-2,0,2,x,x
COc1ccc2c(C)cc(SCC(=O)NC3CCCC3)nc2c1,5,x,4,-2,x,x
CN1/C(=C\C=C2/SC(=S)N(CC(=O)O)C2=O)C(C)(C)c2ccccc21,-14,79*,-74,-98,74*,78*
COc1ccc(/C=N/NC(=O)c2nnn(-c3nonc3N)c2-c2cccc(OC)c2)cc1,0,2,-1,-3,x,x
Cc1cc([N+](=O)[O-])ccc1-c1ccc(/C=N/NC(=O)Cc2ccccc2)o1,5,24*,-10,-25,24*,37*
CC[C@H](C)/C=C(C)/C=C/C1=CC2=CC(=O)[C@]3(C)OC(=O)[C@@H](C(C)=O)[C@@H]3C2=CO1,-4,27*,12,4,29*,40*
COc1cccc(-c2ccc3c(N)c(C(=O)NC4CC4)sc3n2)c1,1,-1,3,1,x,x
CC1(C)C2CC[C@]3(C)C(C(=O)C=C4[C@@H]5C[C@@](C)(C(=O)O)CC[C@]5(C)CC[C@]43C)[C@@]2(C)CC[C@@H]1OC(=O)CCC(=O)O (some centres undefined),1,x,x,x,x,x
COCc1cc(N2CCN(C(=O)OC(C)(C)C)C[C@H]2C)ccc1Br,8,x,x,x,x,x
C=CCCC(=O)N1CCC(C(=O)NCC2COc3ccccc3O2)CC1 (centres undefined),2,x,x,x,x,x
O=c1cc(O)c2sc3nc(-c4cccnc4)cc(C(F)(F)F)c3c2[nH]1,2,32*,11,12,28*,40*
CC(C(=O)O)N1C(=O)/C(=C/c2cccn2C)SC1=S (centres undefined),2,96*,48*,85*,105*,118*
COc1ccc(-c2nc(/C=C3\C(C)=Nc4ccccc43)c(O)o2)cc1,0,95*,4,24,106*,112*
CCCCN=c1scc(-c2ccc3c(c2)NC(=O)CO3)n1N=C1CCCC1,-5,10,0,10,x,x
COc1cc(Nc2cc(C)n(-c3ccc(Cl)c(OC)c3)c(=O)c2)ccc1Cl,1,x,x,x,x,x
Cc1nc(S/C(=C/c2ccc(-c3cccc(Cl)c3)o2)C(=O)O)n[nH]1,2,25*,-6,26,35*,48*
CCN1C(=O)/C(=C\N2CCCc3ccccc32)SC1=S,1,1,0,1,x,x
CN1CCc2c(sc3c2C(=O)NC(c2ccc(-c4ccc(Cl)cc4)o2)N3)C1 (centres undefined),1,91*,12,31,86*,96*
O=C1N/C(=C/c2ccc(N3CCCC3)cc2)C(=O)N1c1ccccc1,7,34*,9,16,49*,63*
Cc1ccc(/C=C2\Sc3ccccc3C2=O)s1,4,44*,-2,-1,58*,70*
N#CC1=C(N)SC(N)=C(C#N)C1c1cccc(Oc2ccccc2)c1,3,111*,39,136,54*,69*
N#CC1=C(N)SC(N)=C(C#N)C1c1c(Cl)cccc1Cl,1,47*,78,77,22,28*
SMILES,Rev-erbA mod,TPT1 inhibitor,CSN deneddyl inh,HNF4A DNA FP,TPT1 inh confirm,RNase T1 counter
COc1ccc(C(=O)N2C(=S)NC(=O)/C2=C\c2ccc(C)cc2)cc1,-4,34*,43*,19,42*,57*
CN1/C(=C\C(=O)COc2ccc3c(c2)OCO3)C(C)(C)c2ccccc21,10,32*,12,16,34*,43*
CC(=O)C1=C(C)N(Cc2ccc(F)cc2)C(=S)NC1c1ccccc1 (centres undefined),3,x,x,x,x,x
CC(=O)Nc1ccc(SCC(=O)c2c(N)n(Cc3ccccc3)c(=O)n(C)c2=O)cc1,0,1,0,1,x,x
Cc1cc(C=C2C(=O)c3ccccc3C2=O)c(C)n1-c1ccc(C(=O)O)cc1,0,27*,24,3,35*,47*
O=C(NCCOc1ccccc1)C1Nc2ccc(C(F)(F)F)cc2C2c3ccccc3CC12 (centres undefined),-2,0,1,1,x,x
Cn1cccc1/C=C1/SC(=S)N(CC(=O)O)C1=O,13,89*,50*,81*,110*,120*
CCOc1ccccc1C1C(C#N)=C(N)SC(N)=C1C#N,8,82*,42,104,56*,67*
COC(=O)c1c(-c2ccc(OC)cc2)c2c(c3c4cc(OC)ccc4n(S(=O)(=O)c4ccc(C)cc4)c13)C(=O)N(C)C2,8,x,x,x,x,x
NC1[C@H]2CN(c3nc4c(cc3F)c(=O)c(C(=O)O)cn4-c3ccc(F)cc3F)C[C@@H]12 (some centres undefined),-11,x,x,x,x,x
O=C(NCCN1CCC(Cc2ccccc2)CC1)C1CCCN(S(=O)(=O)c2ccccc2[N+](=O)[O-])C1 (centres undefined),-2,x,x,x,x,x
CN(C)/N=C/C=C1\CCC/C(=C/c2cccs2)C1=O,-4,49*,15,34,56*,66*
O=C1N/C(=C/c2ccc(N3CCOCC3)o2)C(=O)N1c1ccccc1,-1,70*,-1,112,150*,148*
COCCn1c(-c2ccc(C)cc2)nc2c(c(=O)c3ccccc3n2C)c1=O,-3,x,3,-3,x,x
CC(C)C[C@H](NC1(C(=O)NC2CCCCC2)CCCCC1)C(=O)NCC(c1ccccc1)c1ccccc1,-3,x,x,x,x,x
O=C(COC(=O)CNC(=O)c1ccccc1F)Nc1ccc2c(c1)OCCO2,0,55*,-3,4,4,6
COc1ccccc1NC(=O)c1sc2nc(-c3ccco3)ccc2c1N,x,28*,17,21,19,27*
Nc1c(C(=O)O)sc2nc(-c3ccccc3)cc(-c3ccc(F)cc3)c12,4,29*,8,35*,27*,38*
Nc1ccc(Sc2ccccc2Cl)nc1,8,-2,10,10,x,x
c1ccc(Nc2c(-c3ccco3)nc3ccccn23)cc1,2,-1,-3,2,x,x
CC(C)CN(CC(C)C)C(=O)CSc1nc2cccnc2n1C,-2,x,x,x,x,x
O=C(NN1C(=O)/C(=C/C=C/c2ccco2)SC1=S)c1ccccc1O,-36,71*,74,-22,49*,50*
CC(C)N(C[C@@H]1CSCCS(=O)(=O)N1)C(C)C,2,x,x,x,x,x
CC(C)(S)C(=O)N[C@@H](CS)C(=O)O,8,x,x,x,x,x
COc1ccc(CN2C[C@H](COCc3ccccc3)Oc3cccc(Oc4ccc(C(C)C)cc4)c3S2(=O)=O)cc1,2,x,x,x,x,x
CCN(CC)c1ccc(/C=N/OCC(=O)Nc2cccc(C)c2)cc1,6,34*,19,30,43*,56*
